Test results reported in paper PMC12311552 (Molecular Metabolism, 2025).
Numbered stars: 1 amine (or outer) side, 2 acyl side, 3 side chain; on linkers, the order of the positions; unused ones are H or OH. Side chains are listed from the residue outwards. Peptide text beside a SMILES is read from it. * marks the point of attachment. Cy5(nonsulfonated) = CN1C(=CC=CC=CC2=[N+](CCCCCC(=O)*)c3ccccc3C2(C)C)C(C)(C)c2ccccc21; C18 diacid = O=C(O)CCCCCCCCCCCCCCCCC(=O)*; γGlu = O=C(O)[C@H](CCC(=O)[*:2])N[*:1]; Isovaleryl = CC(C)CC(=O)*; AEEA = NCCOCCOCC(=O)O

Assays:
human NPY1R = target: T1, human NPY1R (Homo sapiens, UniProt P25929); test: Competitive radioligand binding, membrane preparations, 125I-PYY1–36; details: up to 1 μM
T1 sequence (P25929 1-384): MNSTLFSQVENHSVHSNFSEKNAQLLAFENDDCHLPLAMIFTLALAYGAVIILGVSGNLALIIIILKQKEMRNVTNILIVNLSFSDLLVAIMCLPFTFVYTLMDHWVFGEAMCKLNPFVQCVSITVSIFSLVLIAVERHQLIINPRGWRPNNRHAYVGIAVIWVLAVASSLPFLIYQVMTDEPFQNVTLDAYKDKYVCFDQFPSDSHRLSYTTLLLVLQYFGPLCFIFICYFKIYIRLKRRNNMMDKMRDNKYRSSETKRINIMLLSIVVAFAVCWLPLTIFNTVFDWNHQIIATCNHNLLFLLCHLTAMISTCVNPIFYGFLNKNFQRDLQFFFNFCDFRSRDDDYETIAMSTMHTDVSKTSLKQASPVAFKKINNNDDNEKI

human NPY4R = human NPY4R (Homo sapiens, UniProt P50391); test: Competitive radioligand binding, membrane preparations, 125I-PP; details: up to 1 μM
Sequence of human NPY4R (P50391 whole entry): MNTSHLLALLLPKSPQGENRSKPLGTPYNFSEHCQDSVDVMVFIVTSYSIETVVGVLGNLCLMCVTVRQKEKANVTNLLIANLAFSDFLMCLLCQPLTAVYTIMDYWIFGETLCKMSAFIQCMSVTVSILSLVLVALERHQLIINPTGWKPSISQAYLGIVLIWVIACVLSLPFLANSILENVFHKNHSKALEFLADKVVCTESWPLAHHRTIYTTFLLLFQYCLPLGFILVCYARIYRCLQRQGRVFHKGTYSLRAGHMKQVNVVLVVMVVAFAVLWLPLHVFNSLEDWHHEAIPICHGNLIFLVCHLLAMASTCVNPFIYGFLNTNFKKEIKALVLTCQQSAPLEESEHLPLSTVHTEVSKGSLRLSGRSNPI

[1] = Pharmacokinetic study in mice; assay type: in vivo; details: male, NMRI, mouse, plasma, sc, 30 nmol/kg
Procedure, shortened: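 Male NMRI mice got a single dose of 30 nmol/kg, IV (N = 2) or SC (N = 3), in 50 mM phosphate pH 7.0 with 5% mannitol at 5 mL/kg. Plasma was sampled at several times after dosing, stored at -20 °C, and quantified by LC-MS/MS.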

[2] = Pharmacokinetic study in dogs; assay type: in vivo; details: male, beagle, dog, plasma, sc, 5 nmol/kg
Procedure, shortened: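 Male beagles were dosed once, IV 1.25 nmol/kg (N = 2) or SC 5 nmol/kg (N = 3). Plasma was sampled at several times after dosing, stored at -20 °C, and assayed by LC-MS/MS.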

male NMRI mice = test: Acute food intake in lean mice; assay type: in vivo, mouse
Procedure, shortened: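 Males, 5 weeks old on arrival, 4/cage, lights off 3 PM, chow ad libitum. Randomised by bodyweight (n = 7–8/group) with a vehicle group (50 mM phosphate pH 7.0, 5% mannitol; 5 mL/kg). Fasted from 6 h before night, dosed SC once 1 h before dark. Hourly food intake over 24 h as % of vehicle mean. ED50 by nonlinear fit.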

male C57BL/6JRj mice = test: Acute gastric emptying in lean mice; assay type: in vivo, mouse
Procedure, shortened: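 Males aged 9–10 weeks were fasted 8.5 h, then a basal blood glucose sample was taken for randomisation. After a further 30 min fast they got one SC dose. At 3 h, glucose 2 g/kg plus acetaminophen 100 mg/kg was gavaged (10 mL/kg). Blood acetaminophen and glucose were measured pre-load (20 min) and at 10, 30 and 60 min post-load. Gastric emptying was read as change in acetaminophen exposure.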

diet-induced obese mice = test: Subchronic, repeated dose study in diet-induced obese mice; assay type: in vivo, mouse; details: DIO mice
[3] = test system: Diet-induced obese (DIO) male C57BL6/J mice; test: 3D whole-brain c-Fos imaging; assay type: in vivo, mouse; details: 8 nmol/kg, 4 h after dosing
Procedure, shortened: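 Perfused 4 h post-dose. Brains were c-Fos immunolabelled, iDISCO+-cleared and imaged whole by light-sheet microscopy. c-Fos+ cells were atlas-mapped and counted per region, with region-wise statistics against vehicle.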

cynomolgus monkeys = test: Cardiovascular study in cynomolgus monkeys; assay type: in vivo, cynomolgus monkey; details: subcutaneous supratherapeutic doses
[4] = test system: Chow-fed male C57BL/6JRj mice; test: 3D whole-brain imaging by light-sheet fluorescence microscopy; assay type: in vivo, mouse; details: single s.c. dose 100 nmol/kg; SFO, AP, ME, choroid plexus, ARH
Procedure, shortened: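 Chow-fed males (n = 8/group) got one SC dose of unlabelled test compound or a Cy5-labelled analogue (Lys10), each 100 nmol/kg, and were killed at 6 h. Competition group: unlabelled 100 nmol/kg SC at 0, 8 and 24 h, labelled analogue 1 h later, killed after 1 h. Tongue was positive control. Tissue was perfusion-fixed, cleared and light-sheet imaged, giving atlas-aligned regional mean fluorescence (CVOs, ARH).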

human NPY2R (human) = human NPY2R (human) (UniProt P49146); test: radioligand binding
Sequence of human NPY2R (human) (P49146 whole entry): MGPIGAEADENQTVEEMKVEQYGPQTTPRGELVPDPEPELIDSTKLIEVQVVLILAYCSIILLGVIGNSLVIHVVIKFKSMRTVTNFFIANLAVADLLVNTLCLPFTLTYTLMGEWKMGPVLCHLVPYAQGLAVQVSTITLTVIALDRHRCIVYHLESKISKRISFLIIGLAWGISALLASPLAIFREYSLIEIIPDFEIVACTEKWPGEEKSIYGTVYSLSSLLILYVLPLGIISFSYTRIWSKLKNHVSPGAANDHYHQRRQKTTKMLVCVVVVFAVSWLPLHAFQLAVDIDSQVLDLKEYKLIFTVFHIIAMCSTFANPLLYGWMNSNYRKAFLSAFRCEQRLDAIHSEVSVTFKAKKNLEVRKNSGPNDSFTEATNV

With `CC[C@H](C)[C@H](NC(=O)[C@H](CCC(=O)O)NC(=O)[C@H](CCC(=O)O)NC(=O)[C@@H]1CCCN1C(=O)[C@H](CO)NC(=O)[C@H](C)NC(=O)[C@H](CC(=O)O)NC(=O)[C@H](CCC(=O)O)NC(=O)[C@H](CCC(=O)O)NC(=O)[C@@H]1CCCN1C(=O)[C@H](CCCCNC(=O)COCCOCCNC(=O)COCCOCCNC(=O)CC[C@H](NC(=O)CCCCCCCCCCCCCCCCC(=O)O)C(=O)O)NC(=O)[C@H](C)NC(=O)[C@@H]1CCCN1C(=O)[C@H](C)NC(=O)CC(C)C)C(=O)N[C@@H](CCC(N)=O)C(=O)N[C@@H](CCCNC(=N)N)C(=O)N[C@@H](Cc1ccc(O)cc1)C(=O)N[C@@H](Cc1ccc(O)cc1)C(=O)N[C@H](C(=O)N[C@@H](CO)C(=O)N[C@@H](CC(C)C)C(=O)N[C@@H](CCCNC(=N)N)C(=O)N[C@@H](Cc1c[nH]cn1)C(=O)N[C@@H](Cc1ccc(O)cc1)C(=O)N[C@@H](Cc1ccc(O)cc1)C(=O)N[C@@H](CC(N)=O)C(=O)N[C@@H](Cc1c[nH]c2ccccc12)C(=O)N[C@@H](CC(C)C)C(=O)N[C@H](C(=O)N[C@@H](CCCNC(=N)N)C(=O)N[C@@H](CCC(N)=O)C(=O)N[C@@H](CCCNC(=N)N)C(=O)N[C@@H](Cc1ccc(O)cc1)C(N)=O)[C@@H](C)O)C(C)C` [BI 1820237] the “binding to human NPY subtype 1” value (human NPY1R) was “no binding was detected”, the “binding to human NPY subtype 4” value (human NPY4R) was “no binding was detected” and the Tmax [1] was 3 h. The MRT [2] was 103 h, the “Emax, inhibition of food intake over 24 h” value (male NMRI mice; at the maximal tested dose of 100 nmol/kg) was roughly 85% and the “ED50, inhibition of food intake over 24 h” value (male NMRI mice; single subcutaneous dose) was 14 nmol/kg. The “ED50, reduction of gastric emptying” value (male C57BL/6JRj mice; lean mice, single dose, acetaminophen exposure) was roughly 2 nmol/kg, the Glucose excursion (male C57BL/6JRj mice; oral glucose 2 g/kg, same experiment) was “not affected” and the “weight of the epididymal adipose tissue compared with the vehicle group” value (diet-induced obese mice; study end, BI 1820237 1 nmol/kg alone or with survodutide 7.5 nmol/kg) was “did not reduce”. The “food intake reduction on Day 1, 24 h post-dosing” value (from here on “food intake reduction”) (diet-induced obese mice; 3 nmol/kg once daily s.c.) was 18%, the “food intake reduction” value (diet-induced obese mice; 10 nmol/kg once daily s.c.) was 59% and the “maximal bodyweight-lowering effect (reduction)” value (diet-induced obese mice; 30 nmol/kg at Day 5 of dosing) was 9%. For the same compound, the “food intake reduction” value (diet-induced obese mice; 30 nmol/kg once daily s.c.) was 71%, the “bodyweight reduction at the end of the study (non-significant)” value (diet-induced obese mice; 30 nmol/kg once daily, 4 weeks) was 2% and the “food intake after 4–5 days of dosing” value (diet-induced obese mice; 100 nmol/kg once daily) was “higher than the food intake in the vehicle group”. The “food intake reduction” value (diet-induced obese mice; 100 nmol/kg once daily s.c.) was 56%, the “food intake after 4–5 days of dosing” value (diet-induced obese mice; 3, 10 and 30 nmol/kg once daily) was “returned to the level of the vehicle-treated group” and the “effect on bodyweight at the end of the study” value (diet-induced obese mice; other doses (3, 10, 100 nmol/kg) once daily, 4 weeks) was “no effect”. For the same compound, the “whole-brain c-Fos expression compared with vehicle” value [3] was “little or no difference” and the emesis (cynomolgus monkeys) was “induced emesis”.
In the case of `CC[C@H](C)[C@H](NC(=O)[C@H](CCC(=O)O)NC(=O)[C@H](CCC(=O)O)NC(=O)[C@@H]1CCCN1C(=O)[C@H](CO)NC(=O)[C@H](C)NC(=O)[C@H](CC(=O)O)NC(=O)[C@H](CCCCNC(=O)CCCCC[N+]1=C(C=CC=CC=C2N(C)c3ccccc3C2(C)C)C(C)(C)c2ccccc21)NC(=O)[C@H](CCC(=O)O)NC(=O)[C@@H]1CCCN1C(=O)[C@H](CCCCNC(=O)COCCOCCNC(=O)COCCOCCNC(=O)CC[C@H](NC(=O)CCCCCCCCCCCCCCCCC(=O)O)C(=O)O)NC(=O)[C@H](C)NC(=O)[C@@H]1CCCN1C(=O)[C@H](C)NC(=O)CC(C)C)C(=O)N[C@@H](CCC(N)=O)C(=O)N[C@@H](CCCNC(=N)N)C(=O)N[C@@H](Cc1ccc(O)cc1)C(=O)N[C@@H](Cc1ccc(O)cc1)C(=O)N[C@H](C(=O)N[C@@H](CO)C(=O)N[C@@H](CC(C)C)C(=O)N[C@@H](CCCNC(=N)N)C(=O)N[C@@H](Cc1c[nH]cn1)C(=O)N[C@@H](Cc1ccc(O)cc1)C(=O)N[C@@H](Cc1ccc(O)cc1)C(=O)N[C@@H](CC(N)=O)C(=O)N[C@@H](Cc1c[nH]c2ccccc12)C(=O)N[C@@H](CC(C)C)C(=O)N[C@H](C(=O)N[C@@H](CCCNC(=N)N)C(=O)N[C@@H](CCC(N)=O)C(=O)N[C@@H](CCCNC(=N)N)C(=O)N[C@@H](Cc1ccc(O)cc1)C(N)=O)[C@@H](C)O)C(C)C` [BI 3005788] (Isovaleryl-APAK([AEEA-AEEA-γGlu-C18 diacid])PEK(Cy5(nonsulfonated))DASPEEIQRYYVSLRHYYNWLTRQRY-NH2; N-terminus and C-terminus assumed), the “lowering of food intake up to 6 h post-dosing” value (male NMRI mice; acute dose 100 nmol/kg, Fig. S3a–b) is reported as “comparable with BI 1820237 dosed at 30 nmol/kg” and the “fluorescence signal distribution in the mouse brain” value [4] is reported as “accumulated in 5 circumventricular organs”.
In the case of BI 1820237 (peptide), the Ki (human NPY2R (human)) is reported as 0.82 nM.
With survodutide [reference compound] the “bodyweight lowering versus baseline” value (diet-induced obese mice; after 28 days, survodutide 7.5 nmol/kg) was 17%, the “bodyweight lowering compared with the vehicle group” value (diet-induced obese mice; after 28 days, survodutide 7.5 nmol/kg alone or with 1 nmol/kg BI 1820237) was 21% and the lean mass (diet-induced obese mice; survodutide alone, or with 3 nmol/kg BI 1820237 at study start or 1 nmol/kg at Day 8) was “No significant change”.
